From PubChem
MMP-13 inhibitor – inhibitors of human MMP13; P45452; MMP-13 fTHP FRET cleavage, Mca fluorescence; inhibition, % at 4 µM; 0.07% of 65,000 active;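 active = inhibition above the mean of compound-free control plate wells plus 3 SD, cut at about 14% in these data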;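 note: 0% = DMSO wells and 100% = wells with reference MMP-13 inhibitor after basal subtraction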
hDAT+cocaine – modulates human dopamine transporter uptake under cocaine; 1.3% of 110,000 active; LLC-PK1 hDAT cells, [14C]-dopamine uptake with cocaine IC80; actives deviate in either direction; B-score at 10 µM;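 active = Z score or B-score, a plate-position-corrected score, falls beyond the plate's 99.7% confidence bounds, in either direction; inactive = both scores lie inside the 99.7% bounds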;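 note: scored against the spread of the other compound wells on the same plate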
Target sequence (Q01959 whole entry, looked up): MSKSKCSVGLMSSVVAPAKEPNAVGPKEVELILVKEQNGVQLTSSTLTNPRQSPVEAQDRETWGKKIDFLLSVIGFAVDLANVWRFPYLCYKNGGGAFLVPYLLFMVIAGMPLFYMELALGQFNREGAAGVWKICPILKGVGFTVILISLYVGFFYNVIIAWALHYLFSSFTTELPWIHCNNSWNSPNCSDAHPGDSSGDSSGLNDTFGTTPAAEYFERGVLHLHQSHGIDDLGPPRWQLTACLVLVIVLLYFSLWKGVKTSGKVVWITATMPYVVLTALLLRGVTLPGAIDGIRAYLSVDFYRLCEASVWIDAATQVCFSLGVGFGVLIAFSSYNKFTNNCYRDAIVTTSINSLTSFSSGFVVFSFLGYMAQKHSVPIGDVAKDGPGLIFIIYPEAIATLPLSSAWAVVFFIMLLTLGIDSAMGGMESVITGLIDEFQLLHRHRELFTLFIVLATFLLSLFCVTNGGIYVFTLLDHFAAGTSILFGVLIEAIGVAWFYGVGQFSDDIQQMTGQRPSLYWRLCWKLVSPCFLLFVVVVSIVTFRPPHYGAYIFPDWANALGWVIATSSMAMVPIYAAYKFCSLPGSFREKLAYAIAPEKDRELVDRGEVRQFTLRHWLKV
D1 mod – allosteric modulators of human D1 dopamine receptor; HEK293 D1, CRE-luciferase, dopamine EC30 potentiation; actives deviate in either direction; B-score at 10 µM; 5.9% of 58,000 active; AID 641;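 active = luminescence count or its row- and column-corrected plate score outside the 99.7% band of the plate's sample wells, on either side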
Candida biofilm – kills Candida albicans biofilms; C. albicans biofilm + clotrimazole, Alamar Blue; inhibition, % at 6 µM; AID 834; 0.14% of 85,000 active;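 active = inhibition above 20%; inactive = inhibition below 20%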;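 note: preformed 24 hr biofilms exposed to compound for 48 hr; 0% = biofilm without compound and 100% = blank killed by clotrimazole plus chlorhexidine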
AP ELISA ortho – alternative pathway complement inhibition, orthogonal assay. 0.08% of 62,000 active. Human serum alternative complement pathway, LPS-coated ELISA, C3 deposition; tested in compound mixtures. inhibition, % at 5 µM;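 active = inhibition above 30% in each of the two pooled mixtures holding the compound, so the lower value exceeds 30%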;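 note: 0% = serum in Mg-EGTA without compound and 100% = EDTA serum blank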
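Assay system: Human serum alternative complement pathway, C3 deposition on LPS-coated wells | Incubation: 1 h serum-compound exposure at 37 °C | Doses: 5 µM per compound in ten-compound mixtures | Read-out: Percent inhibition | Technique: ELISA with HRP anti-human C3 antibody, TMB substrate, absorbance 450 nm | Replication: Two pool placements per compound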
D1 PAM confirm – D1 receptor (human) allosteric modulation, confirmed. shares compounds with D1 mod. HEK293 D1 CRE-luciferase, dopamine EC30 potentiation; stronger effect = higher value. luminescence at 10 µM. 88% of 2,200 active. AID 642;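 active = luminescence in either of two replicates above the same-plate mean plus 3 SD of the low-dose dopamine control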
D1 ag no DA – D1 (human) signaling in absence of dopamine. shares compounds with D1 mod. HEK293 D1 CRE-luciferase, luminescence, no dopamine; stronger effect = higher value. luminescence at 10 µM. 0.8% of 1,900 active. AID 646; in the data active = luminescence above about 3900
Isoprot counter – alters isoproterenol CRE-luciferase response in HEK293 cells; shares compounds with D1 mod; HEK293 D1 CRE-luciferase, isoproterenol EC30 counter-screen; stronger effect = higher value; luminescence at 10 µM; 63% of 2,200 active; AID 647;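 active = luminescence in either replicate above plate mean of wells with a partly effective reference agonist dose plus 3 SD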;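 note: isoproterenol raises cAMP through native beta-adrenoceptor Gs so signal bypasses D1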
* marks the source's active call; other numbers are inactive results; · = no result shown. The sample as a whole holds a higher share of hits than the screen did.

SMILES | MMP-13 inhibitor | hDAT+cocaine | D1 mod | Candida biofilm | AP ELISA ortho | D1 PAM confirm | D1 ag no DA | Isoprot counter
Cc1ccc(S(=O)(=O)/C(C#N)=C/c2c(N3CCC(C(N)=O)CC3)nc3ccccn3c2=O)cc1 | · | 2.4 | · | 1 | · | · | · | ·
CC(=O)N1CCC2(CC1)C(C#N)=C(N)Oc1c2sc2nc(C)cc(C)c12 | 3 | -0.8 | 4.9* | 16 | 6 | 14572* | 1432 | 2768
CCOC(=O)C(=O)/C(C#N)=C/Nc1ccccc1 | · | 0.3 | · | 4 | · | · | · | ·
COc1ccc(CNS(=O)(=O)c2ccccc2Br)cc1 | · | 0.28 | · | · | · | · | · | ·
CCOC(=O)c1oc2ccccc2c1NC(=O)c1cc(OC)cc(OC)c1 | -4 | -0.79 | 4.7* | 4 | 6 | 13500* | · | 3688*
O=C(Nc1ccccc1Cl)ON=C1c2ccccc2-c2ccccc21 | · | -0.87 | · | · | · | · | · | ·
COc1ccc(CN(CCN(C)C)c2ccccn2)cc1 | 2 | 0.011 | 5.2* | 12 | 17 | 3680 | 1484 | 3100
C[C@@H]1CC[C@@]2(O[C@@H](CCO)C[C@@H](O)[C@@H]2O)O1 | · | -0.085 | · | · | · | · | · | ·
O=C(Nc1ccon1)c1cc2ccccc2oc1=O | · | -0.008 | · | 2 | · | · | · | ·
Cc1ccccc1N(C(=O)Cn1nnc(-c2cccs2)n1)C(C(=O)NCCC(C)C)c1ccco1 (stereo unspecified) | · | 0.34 | · | 5 | · | · | · | ·
C=C1CCN([C@@H](Cc2ccccc2)C(=O)NCc2ccc(Cl)cc2)S(=O)(=O)c2ccccc21 | · | 1.1 | · | · | · | · | · | ·
CCOC(=O)CC(NC(=O)c1ccc(C)cc1)c1ccc(C)cc1 (stereo unspecified) | · | 0.054 | · | 12 | · | · | · | ·
CCCS(=O)(=O)N1CCC(C(=O)NCCN(C)Cc2ccccc2)CC1 | 2 | -1.6 | 2.6* | 4 | 7 | 5744 | 1548 | 2252
O=C(CCC(=O)Nc1nnc(C2CCCCC2)s1)NCc1cccs1 | -7 | -0.78 | 3.8* | 5 | 6 | 5740 | 1656 | 2568
CCn1c(SCC(=O)Nc2ccccc2N2CCCCC2)nc2c1c(=O)n(C)c(=O)n2C | -6 | 0.037 | 3.9* | 2 | -3 | 6828* | 1584 | 2528
CC1(C)c2[nH]c3ccccc3c2C[C@@H]2C(=O)N(Cc3ccco3)C(=O)N21 | · | 1.3 | · | · | · | · | · | ·
C=CCc1c(C)nc(SC)nc1Nc1ccccc1 | · | 0.81 | · | 5 | · | · | · | ·
Cc1nc(-c2ccc(S(=O)(=O)N3CCCCCC3)cc2)cs1 | 4 | 1.2 | 2.7* | -2 | -3 | 8332* | 1844 | 2760
COc1ccc2c(Cl)c(C(=O)NN)sc2c1 | · | 0.86 | · | · | · | · | · | ·
COc1nc(C)ccc1-c1noc(-c2ccncc2)n1 | 4 | -0.71 | 6.7* | 7 | 3 | 7856* | 1580 | 3348
CC1CCN(C(=O)CCNC(=O)Cn2cnc3sc4c(c3c2=O)CCCC4)CC1 | · | 0.76 | · | 4 | · | · | · | ·
CCN(CC)C(=O)CSCc1cnn(-c2ccccc2)c1-n1cccc1 | · | 0.37 | · | -5 | · | · | · | ·
CCOC(=O)c1cn(-c2ccccc2)nc1-c1cccnc1 | 2 | 0.85 | 23* | 6 | 10 | 27848* | 1528 | 4840*
C=C(C)CSc1nncn1/N=C/c1ccc(OC)cc1 | 3 | 1.3 | 3.5 | 8 | -4 | · | · | ·
CCOC(=O)C1=C(N)n2c(s/c(=C\c3cccs3)c2=O)=C(C(=O)OCC)C1c1cccs1 (stereo unspecified) | -8 | -0.31 | 4.6* | 3 | 6 | 10396* | 1664 | 4364*
SMILES | MMP-13 inhibitor | hDAT+cocaine | D1 mod | Candida biofilm | AP ELISA ortho | D1 PAM confirm | D1 ag no DA | Isoprot counter
CCOc1ccc(NC(=O)c2ccccc2OCC(=O)c2ccccc2)cc1 | · | 0.23 | · | · | · | · | · | ·
COc1ccc(Nc2nc(N)nc(CN3CCc4ccccc4C3)n2)cc1 | 0 | 1.2 | 2.3 | 6 | 14 | · | · | ·
COc1ccnc(NCc2cccnc2)c1C#N | · | 0.26 | · | · | · | · | · | ·
CCCCNc1nc(N(C)c2ccccc2)nc(-n2ccnc2)n1 | 0 | 0.73 | 4.6* | -5 | 24 | 17552* | 1484 | 4732*
CCOC(=O)c1cnc(-n2nc(C)cc2C)nc1NC(C)c1ccccc1 (stereo unspecified) | -5 | -0.23 | 8.3* | 1 | 13 | 9080* | 1572 | 3472*
CCN1C(=O)c2c(C)nc3ccccc3c2C1=O | 2 | 0.12 | 16* | · | 29 | 15840* | 1572 | 3740*
CCC1=C(OC(=O)N(CC)CC)N2C(=O)OC(=NCC3CC3)[C@]2(Cc2ccccc2)[C@H]2C1=CC[C@H]1C(=O)N(CC)C(=O)[C@H]12 | · | 0.59 | · | · | · | · | · | ·
CCOC(=O)c1cn(-c2ccccc2)nc1-c1ccncc1 | -5 | 0.7 | 13* | 0 | 16 | 20136* | 1728 | 5740*
CC1(C)Oc2ccc3ccc(=O)oc3c2/C(=C/NCCN/C=C2\C(=O)C(C)(C)Oc3ccc4ccc(=O)oc4c32)C1=O | · | · | · | 8 | · | · | · | ·
CCn1c(N2CCN(CC(=O)c3c[nH]c4ccccc34)CC2)nc2c1c(=O)[nH]c(=O)n2C | 0 | 0.15 | -0.041 | 3 | -8 | · | · | ·
Cn1c(=O)[nH]c(=O)c2c1nc(N1CCCCC1)n2CCOc1ccccc1 | 1 | 0.19 | 14* | -2 | 9 | 22140* | 1548 | 7868*
CCN1C(=O)c2cccc3c(S(=O)(=O)Nc4ncccc4C)ccc1c23 | -13 | 1.8 | 7.9* | · | 22 | 9156* | 1492 | 4368*
COc1ccc(OC)c2c1sc(=NC(=O)c1ccco1)n2C | 2 | 1.1 | 3.2* | 6 | 17 | 13568* | 1564 | 3444*
C1CNCCOCCNCCN1 | · | 0.19 | · | 5 | · | · | · | ·
COc1ccc(CN/C(C)=C(/C#N)C(N)=O)cc1OC | 4 | -0.23 | 3.5* | -6 | 13 | 7928* | · | 2684*
COc1cccc(-c2nnc(SCC(=O)Nc3cc(C)on3)o2)c1 | 6 | -0.3 | 5.7* | · | 26 | 6316* | 1520 | 2832
CCOC(=O)c1cccc(NC(=O)c2c(NCc3ccccc3)[nH]c(=O)[nH]c2=O)c1 | · | -0.3 | · | · | · | · | · | ·
C/C=C1\C(OC2OC(CO)C(O)C(O)C2O)OC=C(C(=O)OC)C1CC(=O)OCC1C(C)C(OC(=O)CC2C(C(=O)OC)=COC(OC3OC(CO)C(O)C(O)C3O)/C2=C\C)CC1C(CO)CO (stereo unspecified) | · | 0.65 | · | · | · | · | · | ·
O=C(O)C1=CCNCC1 | · | -0.59 | · | · | · | · | · | ·
COC(=O)c1ccc(OCCn2cnc3ccccc3c2=O)cc1 | 2 | -0.28 | 5.2* | 9 | 33 | 9464* | 2040 | 3192
N#Cc1cc2ccccc2nc1SCC(=O)Nc1ccc(S(=O)(=O)N2CCCC2)cc1 | -1 | 0.81 | 2.5* | · | 19 | 9776* | 1832 | 2628
